According to ChEMBL document CHEMBL1152865, “Synthesis and antimycobacterial activities of novel 6-nitroquinolone-3-carboxylic acids” (Eur J Med Chem, 2009):
In brackets after ≈: the same amount, converted by molar mass.

Experiments:
Mus musculus [1] = test: Phototoxicity in Swiss albino mouse exposed to 4 hrs of 18 J/cm'2 UV light irradiation assessed as ear thickness at 140 mg/kg, po after 48 hrs; assay type: organism-based; parameters: dose 140 mg/kg, route oral; conditions: in vivo
How it was run: (§1)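 Female Swiss albino mice about 2 months old, 20-25 g, fasted at least 18 h, six per group. Single oral gavage of 140 mg/kg; vehicle 0.5% aqueous sodium carboxymethylcellulose at 10 ml/kg; lomefloxacin HCl 140 mg/kg as positive control. UVA for 4 h (about 18 J/cm²) from dosing. Both ears scored for erythema, edema and thickness pre-dose, at 4 h, and at about 24, 48, 72 and 96 h.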

[2] = tested on: Mycolicibacterium smegmatis; test: Antibacterial activity against Mycobacterium smegmatis ATCC 14468 by agar dilution method; assay type: functional
How it was run: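 Agar dilution on Middlebrook 7H11 agar with OADC supplement, following an NCCLS-type procedure; MIC read in duplicate.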

[3] = Cytotoxicity against african green monkey Vero cells after 72 hrs by MTT assay; assay type: cell-based; conditions: chlorocebus sabaeus
How it was run: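 Cells exposed to compound for 72 h; viability from cellular MTT conversion to formazan; CC50 derived.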

[4] = tested on: Mycobacterium tuberculosis; test: Antibacterial activity against Mycobacterium tuberculosis H37Rv by agar dilution method; assay type: functional
How it was run: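 Agar dilution in Middlebrook 7H11 agar supplemented with OADC, following an approach similar to NCCLS guidance. MIC determined in duplicate.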

Mus musculus [5] = test: Phototoxicity in Swiss albino mouse assessed as ear thickness at 140 mg/kg, po measured after 4 hrs of 18 J/cm'2 UV light irradiation; assay type: organism-based; parameters: dose 140 mg/kg, route oral; conditions: in vivo; how it was run: as §1
Mus musculus [6] = test: Phototoxicity in Swiss albino mouse exposed to 4 hrs of 18 J/cm'2 UV light irradiation assessed as ear thickness at 140 mg/kg, po after 96 hrs; assay type: organism-based; parameters: dose 140 mg/kg, route oral; conditions: in vivo; how it was run: as §1
Mus musculus [7] = test: Phototoxicity in Swiss albino mouse exposed to 4 hrs of 18 J/cm'2 UV light irradiation assessed as ear thickness at 140 mg/kg, po after 24 hrs; assay type: organism-based; parameters: dose 140 mg/kg, route oral; conditions: in vivo; how it was run: as §1
Mus musculus [8] = test: Phototoxicity in Swiss albino mouse exposed to 4 hrs of 18 J/cm'2 UV light irradiation assessed as erythema at 140 mg/kg, po after 96 hrs; assay type: organism-based; parameters: dose 140 mg/kg, route oral; conditions: in vivo; how it was run: as §1
Mus musculus [9] = test: Phototoxicity in Swiss albino mouse exposed to 4 hrs of 18 J/cm'2 UV light irradiation assessed as erythema at 140 mg/kg, po; assay type: organism-based; parameters: dose 140 mg/kg, route oral; conditions: in vivo; how it was run: as §1
Mus musculus [10] = test: Phototoxicity in Swiss albino mouse assessed as erythema at 140 mg/kg, po after 4 hrs of 18 J/cm'2 UV light irradiation; assay type: organism-based; parameters: dose 140 mg/kg, route oral; conditions: in vivo; how it was run: as §1
Mus musculus [11] = test: Phototoxicity in Swiss albino mouse exposed to 4 hrs of 18 J/cm'2 UV light irradiation assessed as ear thickness at 140 mg/kg, po after 72 hrs; assay type: organism-based; parameters: dose 140 mg/kg, route oral; conditions: in vivo; how it was run: as §1
Mus musculus [12] = test: Phototoxicity in Swiss albino mouse exposed to 4 hrs of 18 J/cm'2 UV light irradiation assessed as erythema at 140 mg/kg, po after 72 hrs; assay type: organism-based; parameters: dose 140 mg/kg, route oral; conditions: in vivo; how it was run: as §1
[13] = tested on: Mycobacterium tuberculosis; test: Antimycobacterial activity against Mycobacterium tuberculosis ATCC 35801 infected in CD1 mouse assessed as bacterial load in spleen at 50 mg/kg, ip administered 10 days postinfection for 10 days measured after 35 days of infection; assay type: functional; conditions: route intraperitoneal
How it was run: (§2)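 Six-week-old female CD-1 mice, six per group, infected intravenously via the caudal vein with approximately 10⁷ viable M. tuberculosis ATCC 35801. Intraperitoneal treatment ran days 10–20 post-infection. At day 35, spleen and right lung were homogenized, serially 10-fold diluted and plated on 7H10 agar, incubated 37 °C, 4 weeks. Log CFU compared with vehicle-treated controls.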

[14] = tested on: Mycobacterium tuberculosis; test: Antimycobacterial activity against Mycobacterium tuberculosis ATCC 35801 infected in CD1 mouse assessed as bacterial load in lungs at 50 mg/kg, ip administered 10 days postinfection for 10 days measured after 35 days of infection; assay type: functional; conditions: route intraperitoneal; how it was run: as §2
Mus musculus [15] = test: Phototoxicity in Swiss albino mouse exposed to 4 hrs of 18 J/cm'2 UV light irradiation assessed as erythema at 140 mg/kg, po after 48 hrs; assay type: organism-based; parameters: dose 140 mg/kg, route oral; conditions: in vivo; how it was run: as §1
Mus musculus [16] = test: Phototoxicity in Swiss albino mouse exposed to 4 hrs of 18 J/cm'2 UV light irradiation assessed as erythema at 140 mg/kg, po after 24 hrs; assay type: organism-based; parameters: dose 140 mg/kg, route oral; conditions: in vivo; how it was run: as §1
Mus musculus [17] = test: Phototoxicity in Swiss albino mouse exposed to 18 J/cm'2 UV light irradiation assessed as ear thickness at 140 mg/kg, po; assay type: organism-based; parameters: dose 140 mg/kg, route oral; conditions: in vivo; how it was run: as §1
[18] = Inhibition of Mycobacterium smegmatis DNA gyrase assessed as inhibition of relaxed circular pUC18 supercoiling activity by agarose gel electrophoresis; parameters: species or system Mycolicibacterium smegmatis
How it was run: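 Gyrase purified from M. smegmatis, pre-incubated with compound in DMSO. Then 400 ng relaxed pUC18 added in 35 mM Tris-HCl pH 7.5, 5 mM MgCl2, 25 mM potassium glutamate, 2 mM spermidine, 2 mM ATP, BSA, yeast tRNA and 5% glycerol. Incubated 30 min at 37 °C; read-out by agarose gel electrophoresis. Ciprofloxacin and 5% DMSO reactions run as controls.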

[19] = tested on: Mycobacterium tuberculosis; test: Antimycobacterial activity against Mycobacterium tuberculosis ATCC 35801 infected in CD1 mouse assessed as bacterial load in spleen at 25 mg/kg, ip administered 10 days postinfection for 10 days measured after 35 days of infection; assay type: functional; conditions: route intraperitoneal; how it was run: as §2
[20] = tested on: Mycobacterium tuberculosis; test: Antimycobacterial activity against Mycobacterium tuberculosis ATCC 35801 infected in CD1 mouse assessed as bacterial load in lungs at 25 mg/kg, ip administered 10 days postinfection for 10 days measured after 35 days of infection; assay type: functional; conditions: route intraperitoneal; how it was run: as §2

| Structure (SMILES) | Activity (Mus musculus [1]) [mm] | MIC [2] [µM] | CC50 at 72 h [3] [µM] | MIC [4] [µM] | Activity (Mus musculus [5]) [mm] | Activity (Mus musculus [6]) [mm] | Activity (Mus musculus [7]) [mm] | Activity (Mus musculus [8]) | Activity (Mus musculus [9]) | Activity (Mus musculus [10]) | Activity (Mus musculus [11]) [mm] | Activity (Mus musculus [12]) | log10cfu [13] | log10cfu [14] | Activity (Mus musculus [15]) | Activity (Mus musculus [16]) | Activity (Mus musculus [17]) [mm] | IC50 [18] [µg/mL] | log10cfu [19] | log10cfu [20] |
| --- | --- | --- | --- | --- | --- | --- | --- | --- | --- | --- | --- | --- | --- | --- | --- | --- | --- | --- | --- | --- |
| O=C(O)c1cn(C2CC2)c2cc(N3CCN(Cc4ccc5c(c4)OCO5)CC3)c([N+](=O)[O-])cc2c1=O | 0.28 | 0.79 (≈ 0.389 µg/mL) | 127 | 0.08 (≈ 0.0394 µg/mL) | 0.27 | 0.29 | 0.28 | Non-toxic | Non-toxic | Non-toxic | 0.31 | Non-toxic | 4.87 | 5.21 | Non-toxic | Non-toxic | 0.25 | 30 (≈ 60.9 µM) | – | – |
| O=C(O)c1cn(C2CC2)c2cc(N3CCC(O)(c4ccc(Cl)cc4)CC3)c([N+](=O)[O-])cc2c1=O | – | 3.22 (≈ 1.56 µg/mL) | 129 | 0.81 (≈ 0.392 µg/mL) | – | – | – | – | – | – | – | – | – | – | – | – | – | 5 (≈ 10.3 µM) | – | – |
| O=C(O)c1cn(C2CC2)c2cc(N3CCC(N4CCCCC4)CC3)c([N+](=O)[O-])cc2c1=O | 0.26 | 1.77 (≈ 0.78 µg/mL) | 142 | 0.43 (≈ 0.189 µg/mL) | 0.26 | 0.28 | 0.26 | Non-toxic | Non-toxic | Non-toxic | 0.29 | – | – | – | Non-toxic | Non-toxic | 0.24 | 20 (≈ 45.4 µM) | – | – |
| CN1CCN(c2cc3c(cc2[N+](=O)[O-])c(=O)c(C(=O)O)cn3C2CC2)CC1c1ccccc1 (centres undefined) | 0.32 | 0.87 (≈ 0.39 µg/mL) | 136 | 0.2 (≈ 0.0897 µg/mL) | 0.31 | 0.34 | 0.3 | Non-toxic | Non-toxic | Non-toxic | 0.32 | Non-toxic | – | – | Non-toxic | – | 0.3 | 30 (≈ 66.9 µM) | – | – |
| COc1c(N2CCNC(C)C2)c(F)cc2c(=O)c(C(=O)O)cn(C3CC3)c12 (centres undefined) [GATIFLOXACIN] | – | 2.08 (≈ 0.781 µg/mL) | > 155 | 1.04 (≈ 0.39 µg/mL) | – | – | – | – | – | – | – | – | 6.92 | 6.02 | – | – | – | – | – | – |
| NNC(=O)c1ccncc1 [ISONIAZID] | – | 45.6 (≈ 6.25 µg/mL) | > 456 | 0.36 (≈ 0.0494 µg/mL) | – | – | – | – | – | – | – | – | – | – | – | – | – | – | 4.71 | 5.86 |
| CCn1cc(C(=O)O)c(=O)c2cc(F)c(N3CCNC(C)C3)c(F)c21 (centres undefined) [LOMEFLOXACIN] | 0.53 | – | – | – | 0.4 | 0.6 | 0.48 | Toxic | Non-toxic | Toxic | 0.64 | Toxic | – | – | Toxic | Toxic | 0.31 | – | – | – |
